Test results: ChEMBL document CHEMBL2177069, “Novel peptidomimetic compounds containing redox active chalcogens and quinones as potential anticancer agents” (Eur J Med Chem, 2012)

Experiments:
Saccharomyces cerevisiae [1] = assay: Growth inhibition of UFD2-deficient Saccharomyces cerevisiae YDL190C mutant at 20 ug/disc after 24 to 48 hrs by agar diffusion assay; format: functional; conditions: read-out: DIZ
Summary of the method: (§1)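 S. cerevisiae deletion mutants or wild type grown on YPD, seeded into liquid agar medium at an optical density of 0.1. 6 mm paper discs soaked with methanolic compound solution were placed on the plates and incubated at 30 °C. Growth was checked after 1 and 2 days, and the inhibition zone diameter was recorded in mm.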

Saccharomyces cerevisiae [2] = assay: Growth inhibition of COX17-deficient Saccharomyces cerevisiae YLL009C mutant at 20 ug/disc after 24 to 48 hrs by agar diffusion assay; format: functional; conditions: read-out: DIZ; summary of the method: as §1
Saccharomyces cerevisiae [3] = assay: Growth inhibition of RCK1-deficient Saccharomyces cerevisiae YGL158W mutant at 20 ug/disc after 24 to 48 hrs by agar diffusion assay; format: functional; conditions: read-out: DIZ; summary of the method: as §1
Saccharomyces cerevisiae [4] = assay: Growth inhibition of POS5-deficient Saccharomyces cerevisiae YPL188W mutant at 20 ug/disc after 24 to 48 hrs by agar diffusion assay; format: functional; conditions: read-out: DIZ; summary of the method: as §1
Saccharomyces cerevisiae [5] = assay: Growth inhibition of WSC4-deficient Saccharomyces cerevisiae YHL028W mutant at 20 ug/disc 24 to 48 hrs by agar diffusion assay; format: functional; conditions: read-out: DIZ; summary of the method: as §1
Saccharomyces cerevisiae [6] = assay: Growth inhibition of PST2-deficient Saccharomyces cerevisiae YDR032C mutant at 20 ug/disc 24 to 48 hrs by agar diffusion assay; format: functional; conditions: read-out: DIZ; summary of the method: as §1
Saccharomyces cerevisiae [7] = assay: Growth inhibition of SOD2-deficient Saccharomyces cerevisiae YHR008C mutant at 20 ug/disc 24 to 48 hrs by agar diffusion assay; format: functional; conditions: read-out: DIZ; summary of the method: as §1
Saccharomyces cerevisiae [8] = assay: Growth inhibition of wild type Saccharomyces cerevisiae BY4741 at 20 ug/disc after 24 to 48 hrs by agar diffusion assay; format: functional; conditions: read-out: DIZ; summary of the method: as §1
[9] = Cytotoxicity against human PHF cells after 24 hrs by MTT assay; format: cell-based
Summary of the method: (§2)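 MTT assay. Cells were seeded at 50,000 cells/mL in medium with 10% fetal calf serum and grown for two days at 37 °C, 10% CO2. Serial dilutions of compound were then added for 24 h. MTT was added (final 0.5 mg/mL) for 2 h, and the formazan was pelleted, washed, dissolved in isopropanol with 0.4% HCl and read at 590 nm. IC50 is the concentration giving 50% of untreated-control absorbance, taken from dose-response curves; mean of two parallel experiments.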

HUVEC = assay: Cytotoxicity against human HUVEC cells after 24 hrs by MTT assay; format: cell-based; summary of the method: as §2
A-431 = assay: Cytotoxicity against human A431 cells after 24 hrs by MTT assay; format: functional, cell-based; conditions: A-431, 24 h; summary of the method: as §2
Hs-578T = assay: Cytotoxicity against human Hs578T cells; format: functional
MCF7 = assay: Cytotoxicity against human MCF7 cells; format: functional
UO-31 = assay: Cytotoxicity against human UO31 cells; format: functional
PC-3 = assay: Cytotoxicity against human PC3 cells; format: functional
SN12C = assay: Cytotoxicity against human SN12C cells; format: functional
RXF 393 = assay: Cytotoxicity against human RXF393 cells; format: functional
NCI/ADR-RES = assay: Cytotoxicity against human NCI/ADR-RES cells; format: functional
OVCAR-5 = assay: Cytotoxicity against human OVCAR5 cells; format: functional
IGROV-1 = assay: Cytotoxicity against human IGROV1 cells; format: functional
UACC-62 = assay: Cytotoxicity against human UACC62 cells; format: functional
SK-MEL-5 = assay: Cytotoxicity against human SK-MEL-5 cells; format: functional
SK-MEL-28 = assay: Cytotoxicity against human SK-MEL-28 cells; format: functional
SK-MEL-2 = assay: Cytotoxicity against human SK-MEL-2 cells; format: functional
MDA-MB-435 = assay: Cytotoxicity against human MDA-MB-435 cells; format: functional
Malme-3M = assay: Cytotoxicity against human MALME-3M cells; format: functional
M14 = assay: Cytotoxicity against human M14 cells; format: functional
SNB-75 = assay: Cytotoxicity against human SNB75 cells; format: functional
SNB-19 = assay: Cytotoxicity against human SNB19 cells; format: functional
SF-295 = assay: Cytotoxicity against human SF295 cells; format: functional
SW-620 = assay: Cytotoxicity against human SW620 cells; format: functional
KM12 = assay: Cytotoxicity against human KM12 cells; format: functional
HCT-15 = assay: Cytotoxicity against human HCT15 cells; format: functional
NCI-H522 = assay: Cytotoxicity against human NCI-H522 cells; format: functional
NCI-H460 = assay: Cytotoxicity against human NCI-H460 cells; format: functional
HOP-92 = assay: Cytotoxicity against human HOP92 cells; format: functional
NCI-H226 = assay: Cytotoxicity against human NCI-H226 cells; format: functional
A549 = assay: Cytotoxicity against human A549 cells; format: functional
HOP-62 = assay: Cytotoxicity against human HOP62 cells; format: functional
MOLT-4 = assay: Cytotoxicity against human MOLT4 cells; format: functional
[10] = read-out: pLC50 (the source's name) (converted)

CC1=C(SCCC(=O)OC(C[Se]C2=C(C)C(=O)c3ccccc3C2=O)C(=O)NCCCCCC(=O)OCc2ccccc2)C(=O)c2ccccc2C1=O (stereo not drawn)
zone of inhibition at 20 µg/disc (Saccharomyces cerevisiae [1]): 0 mm | zone of inhibition at 20 µg/disc (Saccharomyces cerevisiae [2]): 11 mm | zone of inhibition at 20 µg/disc (Saccharomyces cerevisiae [3]): 10 mm | zone of inhibition at 20 µg/disc (Saccharomyces cerevisiae [4]): 10 mm | zone of inhibition at 20 µg/disc (Saccharomyces cerevisiae [5]): 16 mm | zone of inhibition at 20 µg/disc (Saccharomyces cerevisiae [6]): 11 mm | zone of inhibition at 20 µg/disc (Saccharomyces cerevisiae [7]): 15 mm | zone of inhibition at 20 µg/disc (Saccharomyces cerevisiae [8]): 0 mm | IC50 [9]: 5 µM | IC50 (HUVEC): 7 µM | IC50 (A-431): 6 µM | GI50 (Hs-578T): 7.59 µM | LC50 (Hs-578T): > 100 µM | TGI (Hs-578T; read-out: pTGI (converted)): > 100 µM | GI50 (MCF7): 4.79 µM | LC50 (MCF7): > 100 µM | TGI (MCF7; read-out: pTGI (converted)): 29.5 µM | GI50 (UO-31): 2.51 µM | LC50 (UO-31): 50.1 µM | TGI (UO-31; read-out: pTGI (converted)): 15.1 µM | GI50 (PC-3): 2.57 µM | LC50 (PC-3): 55 µM | TGI (PC-3; read-out: pTGI (converted)): 9.12 µM | GI50 (SN12C): 4.68 µM | LC50 (SN12C): 57.5 µM | TGI (SN12C; read-out: pTGI (converted)): 16.6 µM | GI50 (RXF 393): 14.8 µM | LC50 (RXF 393): 53.7 µM | TGI (RXF 393; read-out: pTGI (converted)): 28.2 µM | GI50 (NCI/ADR-RES): 4.57 µM | CC50 (NCI/ADR-RES; [10]): 81.3 µM | TGI (NCI/ADR-RES; read-out: pTGI (converted)): 18.2 µM | GI50 (OVCAR-5): 5.01 µM | LC50 (OVCAR-5): 61.7 µM | TGI (OVCAR-5; read-out: pTGI (converted)): 18.6 µM | GI50 (IGROV-1): 2.14 µM | LC50 (concentration killing 50% of cells) (IGROV-1): 53.7 µM | TGI (IGROV-1; read-out: pTGI (converted)): 14.5 µM | GI50 (UACC-62): 8.13 µM | LC50 (UACC-62): 46.8 µM | TGI (UACC-62; read-out: pTGI (converted)): 20.9 µM | GI50 (SK-MEL-5): 3.8 µM | LC50 (SK-MEL-5): 39.8 µM | TGI (SK-MEL-5; read-out: pTGI (converted)): 14.8 µM | GI50 (SK-MEL-28): 11.7 µM | LC50 (SK-MEL-28): 51.3 µM | TGI (SK-MEL-28; read-out: pTGI (converted)): 24.5 µM | GI50 (SK-MEL-2): 5.5 µM | LC50 (SK-MEL-2): 52.5 µM | TGI (SK-MEL-2; read-out: pTGI (converted)): 19.1 µM | GI50 (MDA-MB-435): 2.14 µM | LC50 (MDA-MB-435): 49 µM | TGI (MDA-MB-435; read-out: pTGI (converted)): 12.9 µM | GI50 (Malme-3M): 2.09 µM | LC50 (Malme-3M): 56.2 µM | TGI (Malme-3M; read-out: pTGI (converted)): 6.92 µM | GI50 (M14): 2 µM | LC50 (M14): 8.91 µM | TGI (M14; read-out: pTGI (converted)): 4.27 µM | GI50 (SNB-75): 11.5 µM | LC50 (SNB-75): 49 µM | TGI (SNB-75; read-out: pTGI (converted)): 24 µM | GI50 (SNB-19): 3.8 µM | LC50 (SNB-19): 40.7 µM | TGI (SNB-19; read-out: pTGI (converted)): 14.1 µM | GI50 (SF-295): 2.51 µM | LC50 (SF-295): 97.7 µM | TGI (SF-295; read-out: pTGI (converted)): 8.71 µM | GI50 (SW-620): 2.45 µM | LC50 (SW-620): 36.3 µM | TGI (SW-620; read-out: pTGI (converted)): 9.33 µM | GI50 (KM12): 1.41 µM | LC50 (KM12): 13.8 µM | TGI (KM12; read-out: pTGI (converted)): 4.07 µM | GI50 (HCT-15): 6.61 µM | LC50 (HCT-15): 58.9 µM | TGI (HCT-15; read-out: pTGI (converted)): 21.4 µM | GI50 (NCI-H522): 3.98 µM | LC50 (NCI-H522): 44.7 µM | TGI (NCI-H522; read-out: pTGI (converted)): 15.1 µM | GI50 (NCI-H460): 1.91 µM | LC50 (NCI-H460): 14.1 µM | TGI (NCI-H460; read-out: pTGI (converted)): 4.57 µM | GI50 (HOP-92): 2.69 µM | LC50 (50% lethal concentration) (HOP-92): 30.9 µM | TGI (HOP-92; read-out: pTGI (converted)): 7.94 µM | GI50 (NCI-H226): 19.5 µM | CC50 (NCI-H226; [10]): > 100 µM | TGI (NCI-H226; read-out: pTGI (converted)): 51.3 µM | GI50 (A549): 3.98 µM | LC50 (A549): > 100 µM | TGI (A549; read-out: pTGI (converted)): 11.5 µM | GI50 (HOP-62): 3.8 µM | LC50 (HOP-62): 39.8 µM | TGI (HOP-62; read-out: pTGI (converted)): 14.5 µM | GI50 (MOLT-4): 4.07 µM | LC50 (MOLT-4): > 100 µM | TGI (MOLT-4; read-out: pTGI (converted)): > 100 µM
